The text below walks through data of ChEMBL document CHEMBL4184277, “Substitution of terminal amide with 1H-1,2,3-triazole: Identification of unexpected class of potent antibacterial agents” (2018).

Holding throughout (type): functional
The test system of assay [1] is Staphylococcus aureus. The assay is described as follows: Antibacterial activity against Staphylococcus aureus ATCC 25923 after 24 hrs by broth microdilution method. To be noted: ATCC 25923, 24 h. The gist of the method:
(§1)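 Broth microdilution run to the standard NCCLS-recommended procedure, applied to all newly synthesized compounds, with a panel that included four Gram-positive strains.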

The test system of assay [2] is Staphylococcus aureus. Kind of assay: Antibacterial activity against penicillin-resistant Staphylococcus aureus after 24 hrs by broth microdilution method. In general terms: Broth dilution looks for growth in wells or tubes with falling amounts of substance.
Assay [3] relates to Bacillus subtilis. Kind of assay: Antibacterial activity against Bacillus subtilis ATCC 9372 after 24 hrs by broth microdilution method. To be noted: ATCC 9372, 24 h. The gist of the method: as §1
Assay [4] has as its system Klebsiella pneumoniae. Kind of assay: Antibacterial activity against Klebsiella pneumoniae ATCC 700603 after 24 hrs by broth microdilution method. The note with it: Klebsiella pneumoniae, 700603, 24 h. The gist of the method:
as §1

The test system of assay [5] is Escherichia coli. Kind of assay: Antibacterial activity against Escherichia coli ATCC 25922 after 24 hrs by broth microdilution method. The note with it: ATCC 25922, 24 h. The gist of the method:
as §1

For assay [6], the system named is Staphylococcus aureus. The assay is described as follows: Antibacterial activity against methicillin-resistant Staphylococcus aureus ATCC 43300 after 24 hrs by broth microdilution method. The note with it: ATCC 43300, 24 h.

≈ marks a conversion by molar mass, not a printed value.

On to `Fc1ccc(OCc2ccc(Cl)cc2)c(F)c1-c1c[nH]nn1`, for which the MIC in assay [1], in assay [2], in assay [3], in assay [4], in assay [5] and in assay [6] was more than 64 µg/mL each time.

Take `Cc1ccc(COc2cccc(-c3c[nH]nn3)c2)cc1`: the MIC is 32 µg/mL (≈ 121 µM) in assay [1]; more than 64 µg/mL in assay [2]; more than 64 µg/mL in assay [3]; more than 64 µg/mL in assay [4]; more than 64 µg/mL in assay [5]; more than 64 µg/mL in assay [6].

Take `NC(=O)c1c(F)ccc(OCc2nc3cc(Cl)cnc3s2)c1F`: the MIC in assay [1] is 0.5 µg/mL (≈ 1.41 µM); in assay [2] it was 0.5 µg/mL (≈ 1.41 µM); in assay [3], 0.25 µg/mL (≈ 0.703 µM); in assay [4] it was 0.25 µg/mL (≈ 0.703 µM); in assay [5] it was more than 64 µg/mL; in assay [6] it was 1 µg/mL (≈ 2.81 µM).

Turning to `Clc1ccc(COc2cccc(Cn3cncn3)c2)cc1`, the MIC was more than 64 µg/mL in assay [1]; more than 64 µg/mL in assay [2]; more than 64 µg/mL in assay [3]; 64 µg/mL (≈ 214 µM) in assay [4]; more than 64 µg/mL in assay [5]; more than 64 µg/mL in assay [6].

Turning to `O=c1[nH]nc(-c2cccc(OCc3ccccc3)c2)o1`, the MIC in assay [1], in assay [2], in assay [3], in assay [4], in assay [5] and in assay [6] was more than 64 µg/mL each time.

Consider `CCCCC(CC)COc1ccc(F)c(-c2c[nH]nn2)c1F` (racemic), for which the MIC was 8 µg/mL (≈ 25.9 µM) in assay [1]; 8 µg/mL (≈ 25.9 µM) in assay [2]; 4 µg/mL (≈ 12.9 µM) in assay [3]; 8 µg/mL (≈ 25.9 µM) in assay [4]; more than 64 µg/mL in assay [5]; 4 µg/mL (≈ 12.9 µM) in assay [6].

As for `CCCCC(CC)COc1cccc(-c2cn(C)nn2)c1` (stereo not given), the MIC in assay [1] is 64 µg/mL (≈ 223 µM); in assay [2] it was more than 64 µg/mL; in assay [3] it was 32 µg/mL (≈ 111 µM); in assay [4], 4 µg/mL (≈ 13.9 µM); in assay [5] it was more than 64 µg/mL; in assay [6] it was 32 µg/mL (≈ 111 µM).

Turning to `CCCCC(CC)COc1cccc(-c2nnco2)c1` (racemic), the MIC in assay [1] is 32 µg/mL (≈ 117 µM); in assay [3], 16 µg/mL (≈ 58.3 µM); in assay [4] it was 16 µg/mL (≈ 58.3 µM); in assay [5], more than 64 µg/mL.

As for `O=[N+]([O-])c1ccc(COc2cccc(Cn3cncn3)c2)cc1`, the MIC in assay [1], in assay [2], in assay [3], in assay [4], in assay [5] and in assay [6] was more than 64 µg/mL each time.

`CCCCC(CC)COc1cccc(-c2cnnn2C)c1` (stereo not given): the MIC in assay [1] is 64 µg/mL (≈ 223 µM); in assay [2] it was more than 64 µg/mL; in assay [3], 64 µg/mL (≈ 223 µM); in assay [4] it was 16 µg/mL (≈ 55.7 µM); in assay [5] it was more than 64 µg/mL; in assay [6], more than 64 µg/mL.

For the compound `CCCCC(CC)COc1cccc(-c2ncno2)c1` (racemic), the MIC in assay [1], in assay [2], in assay [3], in assay [4], in assay [5] and in assay [6] was more than 64 µg/mL each time.

With `Clc1ccc(OCCCCOc2cccc(-c3c[nH]nn3)c2)cc1`, the MIC in assay [1], in assay [2], in assay [3], in assay [4], in assay [5] and in assay [6] was more than 64 µg/mL each time.

On to `Cc1ccc(COc2ccc(F)c(-c3c[nH]nn3)c2F)cc1`, for which the MIC in assay [1] was 32 µg/mL (≈ 106 µM); in assay [2], 32 µg/mL (≈ 106 µM); in assay [3] it was 32 µg/mL (≈ 106 µM); in assay [4], more than 64 µg/mL; in assay [5], more than 64 µg/mL; in assay [6], 16 µg/mL (≈ 53.1 µM).

With `CCCCC(CC)COc1ccc(F)c(C(N)=O)c1F` (stereo not given), the MIC was 4 µg/mL (≈ 14 µM) in assay [1]; 8 µg/mL (≈ 28 µM) in assay [2]; 2 µg/mL (≈ 7.01 µM) in assay [3]; 4 µg/mL (≈ 14 µM) in assay [4]; more than 64 µg/mL in assay [5]; 2 to 4 µg/mL (≈ 7.01 to 14 µM) in assay [6].

Turning to `Cc1cccc(COc2cccc(Cn3cncn3)c2)c1`, the MIC in assay [1], in assay [2], in assay [3], in assay [4], in assay [5] and in assay [6] was more than 64 µg/mL each time.

For the compound `Fc1cccc(COc2ccc(F)c(-c3c[nH]nn3)c2F)c1`, the MIC in assay [1] was 64 µg/mL (≈ 210 µM); in assay [2], 64 µg/mL (≈ 210 µM); in assay [3], more than 64 µg/mL; in assay [4], more than 64 µg/mL; in assay [5], more than 64 µg/mL; in assay [6], more than 64 µg/mL.

As to `Clc1cccc(COc2cccc(-c3c[nH]nn3)c2)c1`, the MIC in assay [1] was 16 µg/mL (≈ 56 µM); in assay [2], 32 µg/mL (≈ 112 µM); in assay [3] it was 16 µg/mL (≈ 56 µM); in assay [4], 16 µg/mL (≈ 56 µM); in assay [5] it was more than 64 µg/mL; in assay [6], 16 µg/mL (≈ 56 µM).

Usually MIC stands for the smallest concentration in the dilution series that meets the test's criterion for growth inhibition. A high value points to a need for much substance.
